ChEMBL document CHEMBL4765452, “Discovery of (E)-N-(4-methyl-5-(3-(2-(pyridin-2-yl)vinyl)-1H-indazol-6-yl)thiazol-2-yl)-2-(4-methylpiperazin-1-yl)acetamide (IHMT-TRK-284) as a novel orally available type II TRK kinase inhibitor capable of overcoming multiple resistant mutants” (Eur J Med Chem, 2020)

Columns and labels:
[1] = system: BaF3; test: Antitumor activity against mouse BAF3 cells harboring TEL fused TRKA allografted in nude mouse assessed as tumor growth inhibition at 80 mg/kg, po administered once daily for 10 days relative to control; type: functional; settings: 240 h, time 10 day, read-out: TGI
Outline: (§1)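 Nu/nu mice given 1 million BaF3 cells (TEL-TRKA, TEL-TRKB, TEL-TRKC, LMNA-TRKA-F589L or LMNA-TRKA-G667S) in DMEM, 1:1 with matrigel, injected subcutaneously into the right flank; oral gavage began at 200–400 mm³, 5 mice per group, compound in 0.5% methylcellulose/0.4% Tween 80 in ddH₂O, 10 days; tumor volume [(W²×L)/2] and body weight recorded daily; TGI versus vehicle.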

[2] = Tmax in Beagle dog at 1 mg/kg, iv; type: ADME, organism-based, Canis lupus familiaris; settings: in vivo
Outline: (§2)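 Single-dose PK in mice, Sprague Dawley rats and beagle dogs, given i.v. (1 mg/kg) or p.o. (10 mg/kg mice and rats; 5 mg/kg dogs). AUC0-t, T1/2, Tmax and oral bioavailability (F) derived from plasma profiles.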

[3] = system: BaF3; test: Antitumor activity against mouse BAF3 cells harboring TEL fused TRKA allografted in nude mouse assessed as tumor growth inhibition administered orally once daily for 10 days; type: functional, cell-based; settings: dose 40-80 mg/kg/day, time 10.0 day; outline: as §1
[4] = Toxicity in mouse xenografted with mouse BAF3 cells harboring […] TRKA-F589L mutant assessed as effect on body weight at 40 to 80 mg/kg, po administered once daily for 10 days; type: organism-based; settings: in vivo, 240 h, dose 40-80 mg/kg/day, time 10 day
Outline: (§3)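 nu/nu mice were given subcutaneous right-flank implants in 1:1 DMEM/matrigel: 1 million BaF3 fusion cells or 5 million KM-12-LUC cells. Oral gavage started at 150–200 mm3 (xenograft) or 200–400 mm3 (allograft). Dosing used 40 or 80 mg/kg in HKI vehicle (0.5% methylcellulose/0.4% Tween 80 in ddH2O), with 5 mice per group. Body weight was recorded daily and behaviour observed.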

[5] = Half life in Beagle dog at 1 mg/kg, iv; type: ADME, organism-based, Canis lupus familiaris; settings: in vivo
[6] = system: BaF3; test: Antitumor activity against mouse BAF3 cells harboring LMNA fused TRKA-F589L mutant allografted in nude mouse assessed as tumor growth inhibition at 40 mg/kg, po administered once daily for 10 days relative to control; type: functional; settings: 240 h, time 10 day, read-out: TGI; outline: as §1
[7] = Inhibition of LMNA fused TRKA V573M mutant (unknown origin) transfected in mouse BaF3 cells assessed as reduction in phosphorylation at Y490 residue after 2 hrs by Western blot analysis; settings: Homo sapiens, BaF3, 2 h
[8] = Toxicity in mouse xenografted with mouse BAF3 cells harboring TEL fused TRKA assessed as effect on animals behaviour at 40 to 80 mg/kg, po administered once daily for 10 days; type: organism-based; settings: in vivo, 240 h, dose 40-80 mg/kg/day, time 10 day; outline: as §3
[9] = AUC (0 to t) in Beagle dog at 5 mg/kg, po; type: ADME, organism-based, Canis lupus familiaris; set-up: dose 5 mg/kg; settings: in vivo
Outline: (§4)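 Intravenous and oral arms were run in parallel in each species (mice, Sprague Dawley rats, beagle dogs). Exposure is reported as AUC0-t in ng/mL·h.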

[10] = system: BaF3; test: Inhibition of LMNA fused TRKA G667S mutant (unknown origin) transfected in mouse BAF3 cells assessed as growth inhibition after 72 hrs by CCK8 assay; type: cell-based; settings: Homo sapiens
[11] = Tmax in Sprague-Dawley rat at 1 mg/kg, iv; type: ADME, organism-based; settings: in vivo; outline: as §2
[12] = Tmax in mouse at 1 mg/kg, iv; type: ADME, organism-based; settings: in vivo; outline: as §2
[13] = system: High affinity nerve growth factor receptor (Homo sapiens), P04629 [G595R]; test: Inhibition of LMNA fused TRKA G595R mutant (unknown origin) transfected in mouse BAF3 cells assessed as growth inhibition after 72 hrs by CCK8 assay; type: cell-based
High affinity nerve growth factor receptor (Homo sapiens), P04629 [G595R], sequence (P04629 whole entry G595R, looked up, the tested form may be a part): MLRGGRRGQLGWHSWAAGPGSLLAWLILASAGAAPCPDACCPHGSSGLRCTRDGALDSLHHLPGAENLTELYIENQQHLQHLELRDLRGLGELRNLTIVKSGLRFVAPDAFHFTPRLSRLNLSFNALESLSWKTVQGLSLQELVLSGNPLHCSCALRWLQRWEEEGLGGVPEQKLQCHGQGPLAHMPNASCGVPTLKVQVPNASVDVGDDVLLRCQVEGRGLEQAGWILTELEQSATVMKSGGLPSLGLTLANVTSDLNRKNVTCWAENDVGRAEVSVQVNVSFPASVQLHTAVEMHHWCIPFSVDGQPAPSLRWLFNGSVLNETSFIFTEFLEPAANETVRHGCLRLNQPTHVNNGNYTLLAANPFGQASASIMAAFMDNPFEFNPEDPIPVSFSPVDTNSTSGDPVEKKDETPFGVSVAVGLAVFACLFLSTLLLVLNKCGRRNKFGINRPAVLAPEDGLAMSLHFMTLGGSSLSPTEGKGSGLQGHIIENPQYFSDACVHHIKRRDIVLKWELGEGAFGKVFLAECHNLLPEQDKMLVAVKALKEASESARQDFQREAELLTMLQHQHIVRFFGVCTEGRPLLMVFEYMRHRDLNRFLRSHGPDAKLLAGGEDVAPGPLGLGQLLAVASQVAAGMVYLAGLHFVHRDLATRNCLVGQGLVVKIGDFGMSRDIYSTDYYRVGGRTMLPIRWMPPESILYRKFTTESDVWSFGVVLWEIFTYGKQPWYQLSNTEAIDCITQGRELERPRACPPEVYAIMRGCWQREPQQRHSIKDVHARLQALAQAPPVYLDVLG

[14] = system: BaF3; test: Antitumor activity against mouse BAF3 cells harboring TEL fused TRKC allografted in nude mouse assessed as tumor growth inhibition at 40 mg/kg, po administered once daily for 10 days relative to control; type: functional; settings: 240 h, time 10 day, read-out: TGI; outline: as §1
[15] = Cmax in mouse at 1 mg/kg, iv; type: ADME, organism-based; set-up: route intravenous, dose 1 mg/kg; settings: in vivo
[16] = Apparent volume of distribution in Sprague-Dawley rat at 1 mg/kg, iv; type: ADME, organism-based; settings: in vivo, read-out: Vz
[17] = Oral bioavailability in mouse at 10 mg/kg; type: ADME, organism-based; settings: in vivo; outline: as §2
[18] = AUC (0 to t) in Sprague-Dawley rat at 1 mg/kg, iv; type: ADME, organism-based; set-up: dose 1 mg/kg; settings: in vivo; outline: as §4
[19] = system: High affinity nerve growth factor receptor (Homo sapiens), P04629 [G667C]; test: Inhibition of LMNA fused TRKA G667C mutant (unknown origin) transfected in mouse BAF3 cells assessed as growth inhibition after 72 hrs by CCK8 assay; type: cell-based
High affinity nerve growth factor receptor (Homo sapiens), P04629 [G667C], sequence (P04629 whole entry G667C, looked up, the tested form may be a part): as the sequence (P04629 whole entry G595R, looked up, the tested form may be a part) above, with R595G, G667C counted along it
Outline: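 TEL- or LMNA-fusion isogenic BaF3 lines grown in RPMI 1640 with 10% FBS and 1% penicillin/streptomycin at 37 °C, 5% CO₂; suspension cells collected by spinning at 800 rpm for 4 min before use; growth inhibition scored as GI₅₀.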

[20] = system: BaF3; test: Antitumor activity against mouse BAF3 cells harboring TEL fused TRKB allografted in nude mouse assessed as tumor growth inhibition administered orally once daily for 10 days; type: functional, cell-based; settings: dose 40-80 mg/kg/day, time 10.0 day; outline: as §1
[21] = Antitumor activity against human […] cells xenografted in nude mouse assessed as tumor growth inhibition at 80 mg/kg, po administered once daily for 10 days relative to control; type: functional; settings: KM12-Luc, 240 h, time 10 day, read-out: TGI
Outline: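 Nu/nu mice given 5 million KM-12-LUC cells in DMEM, 1:1 with matrigel, injected subcutaneously into the right flank; oral gavage started at tumor size 150–200 mm³, 5 mice per group, compound in 0.5% methylcellulose/0.4% Tween 80 in ddH₂O; body weight and tumor volume [(W²×L)/2] measured daily; TGI versus vehicle.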

[22] = biological target: High affinity nerve growth factor receptor (Homo sapiens, UniProt P04629); test: Inhibition of LMNA fused TRKA (unknown origin) transfected in mouse BAF3 cells assessed as growth inhibition after 72 hrs by CCK8 assay; type: cell-based
High affinity nerve growth factor receptor, sequence (P04629 33-796 limits assumed): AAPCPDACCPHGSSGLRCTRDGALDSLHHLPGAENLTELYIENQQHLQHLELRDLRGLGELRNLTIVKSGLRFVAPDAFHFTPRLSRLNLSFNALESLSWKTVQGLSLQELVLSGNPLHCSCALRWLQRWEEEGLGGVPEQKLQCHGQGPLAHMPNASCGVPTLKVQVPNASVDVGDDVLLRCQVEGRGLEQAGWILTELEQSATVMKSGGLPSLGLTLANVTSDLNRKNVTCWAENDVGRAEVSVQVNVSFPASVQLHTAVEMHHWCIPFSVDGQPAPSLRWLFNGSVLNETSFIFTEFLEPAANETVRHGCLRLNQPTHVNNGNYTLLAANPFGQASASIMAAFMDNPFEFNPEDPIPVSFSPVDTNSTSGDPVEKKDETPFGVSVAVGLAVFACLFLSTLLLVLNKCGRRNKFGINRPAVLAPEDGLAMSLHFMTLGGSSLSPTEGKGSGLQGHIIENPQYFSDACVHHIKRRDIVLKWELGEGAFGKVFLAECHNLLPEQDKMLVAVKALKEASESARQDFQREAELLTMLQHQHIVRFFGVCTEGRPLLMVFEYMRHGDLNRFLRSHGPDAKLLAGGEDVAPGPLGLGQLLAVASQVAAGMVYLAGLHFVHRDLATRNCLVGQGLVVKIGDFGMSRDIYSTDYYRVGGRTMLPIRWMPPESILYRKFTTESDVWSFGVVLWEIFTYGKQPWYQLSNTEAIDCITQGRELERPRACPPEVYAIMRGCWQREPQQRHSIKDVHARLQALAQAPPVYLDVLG

[23] = Toxicity in mouse xenografted with human […] cells assessed as effect on body weight at 40 to 80 mg/kg, po administered once daily for 10 days; type: organism-based; settings: in vivo, 240 h, dose 40-80 mg/kg/day, time 10 day; outline: as §3
[24] = Inhibition of LMNA fused TRKA F589L mutant (unknown origin) transfected in mouse BaF3 cells assessed as reduction in phosphorylation at Y490 residue after 2 hrs by Western blot analysis; settings: Homo sapiens, BaF3, 2 h
[25] = biological target: Platelet-derived growth factor receptor beta (Homo sapiens, UniProt P09619); test: Inhibition of human PDGFR beta by Z-LYTE or ADP-Glo assay
Platelet-derived growth factor receptor beta, sequence (P09619 whole entry): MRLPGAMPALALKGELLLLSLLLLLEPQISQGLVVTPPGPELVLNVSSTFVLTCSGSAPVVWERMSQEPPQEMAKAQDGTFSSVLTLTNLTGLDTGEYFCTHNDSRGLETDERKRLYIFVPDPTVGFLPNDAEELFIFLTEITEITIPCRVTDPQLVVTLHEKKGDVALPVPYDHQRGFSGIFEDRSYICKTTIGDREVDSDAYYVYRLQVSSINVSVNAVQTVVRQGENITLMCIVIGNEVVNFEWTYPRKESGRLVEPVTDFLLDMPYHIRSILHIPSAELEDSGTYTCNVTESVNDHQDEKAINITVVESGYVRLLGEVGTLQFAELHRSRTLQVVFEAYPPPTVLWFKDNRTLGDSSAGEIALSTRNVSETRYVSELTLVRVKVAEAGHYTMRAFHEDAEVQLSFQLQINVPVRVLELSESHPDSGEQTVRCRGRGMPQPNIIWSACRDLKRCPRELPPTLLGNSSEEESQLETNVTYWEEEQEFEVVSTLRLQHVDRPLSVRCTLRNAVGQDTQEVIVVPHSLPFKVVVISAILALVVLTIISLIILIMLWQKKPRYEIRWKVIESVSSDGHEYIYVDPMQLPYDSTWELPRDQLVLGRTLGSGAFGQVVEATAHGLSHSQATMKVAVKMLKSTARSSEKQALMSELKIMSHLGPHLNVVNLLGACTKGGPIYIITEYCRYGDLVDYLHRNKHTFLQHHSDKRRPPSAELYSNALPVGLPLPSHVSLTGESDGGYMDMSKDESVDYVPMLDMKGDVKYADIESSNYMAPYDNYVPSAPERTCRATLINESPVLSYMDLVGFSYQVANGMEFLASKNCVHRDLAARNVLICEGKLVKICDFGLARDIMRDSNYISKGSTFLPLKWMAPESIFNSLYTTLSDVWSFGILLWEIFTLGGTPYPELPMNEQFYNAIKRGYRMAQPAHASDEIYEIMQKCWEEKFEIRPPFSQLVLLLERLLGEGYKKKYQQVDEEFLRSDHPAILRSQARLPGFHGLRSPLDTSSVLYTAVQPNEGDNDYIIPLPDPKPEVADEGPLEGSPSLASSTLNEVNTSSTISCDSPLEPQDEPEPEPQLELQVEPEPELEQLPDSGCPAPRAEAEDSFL
Outline: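 Purified kinase proteins tested biochemically in Z'LYTE or ADP-Glo format.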

[26] = Apparent clearance in mouse at 1 mg/kg, iv; type: ADME, organism-based; settings: in vivo
[27] = Antiproliferative activity against human KM-12-LUC cells harboring […] fused TRKA assessed as growth inhibition after 72 hrs by CCK8 assay; type: functional; settings: KM12-Luc
Outline: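 KM-12-LUC cells seeded at 3 × 10⁴ cells/mL, incubated overnight at 37 °C, 5% CO₂, then medium replaced with fresh medium containing a range of compound concentrations for 72 h; viability read by CCK-8 absorbance at 450 nm, normalized to DMSO control, GI₅₀ from curve fitting.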

Compound: Cc1nc(NC(=O)CN2CCN(C)CC2)sc1-c1ccc2c(/C=C/c3ccccn3)n[nH]c2c1
- inhibition in vivo at 80 mg/kg/day [1]: 67.5%
- Tmax [2]: 4.8 min
- Activity [3]: Dose-dependent effect
- Activity [4]: Non-Toxic
- t1/2 [5]: 1.8 min
- inhibition in vivo at 40 mg/kg/day [6]: 80%
- EC50 [7]: 13 nM
- Activity [8]: Non-Toxic
- AUC(0-t) [9]: 464 ng·h/mL
- GI50 [10]: 2 nM
- Tmax [11]: 1.8 min
- Tmax [12]: 1.98 min
- GI50 [13]: 194 nM
- inhibition in vivo at 40 mg/kg/day [14]: 40.6%
- Cmax [15]: 1110 ng/mL
- Vd [16]: 9.68 L/kg
- bioavailability [17]: 20%
- AUC(0-t) [18]: 393 ng·h/mL
- GI50 [19]: 34 nM
- Activity [20]: Dose-dependent effect
- inhibition in vivo at 80 mg/kg/day [21]: 94.7%
- GI50 [22]: 7 nM
- Activity [23]: Non-Toxic
- EC50 [24]: 21 nM
- IC50 [25]: 95.7 nM
- CLz/F [26]: 21.7 mL/min/kg
- GI50 [27]: 2 nM
